This is an account of results in ChEMBL document CHEMBL3244152, “Pivaloyl esters of N,N-dialkylated dopamine congeners. Central dopamine-receptor stimulating activity” (1978).

Molecules are shown by their SMILES. Activity calls are given as the source filed them. The rule behind the calls is not given here.

The test system of assay [1] is Rattus norvegicus. The assay can be described thus: Effect on motor activity in reserpinized Sprague-Dawley rat assessed as stereotyped movements at 2 umolkg, sc measured every 5 mins for 2 hrs by motility meter method. The format is functional, organism-based. The method, boiled down: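 Male Sprague-Dawley rats (200–350 g) given reserpine 10 mg/kg ip 6 h before testing. Drug dissolved in saline (0.9%), neutral pH, 10 mL/kg, injected sc in the neck. Each rat then placed alone in a test cage inside a motility meter. Counts were recorded per 5-min period for 2 h, with gross behavior watched through a mirror. Means, n = 4-5.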

Assay [2] has as its system Rattus norvegicus. The assay can be described thus: Stimulation of dopamine receptor in sc dosed Sprague-Dawley rat assessed as reduction in Dopa accumulation in limbic forebrain by spectrofluorimetry. Type of assay: functional. Conditions: Limbic system, read-out: ID50 (the source's name). The method, boiled down: (§1)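 Pooled regions from two brains went to perchloric acid extraction, cation exchange and Dopa spectrofluorimetry. Dose giving 50% Dopa decrease came from least-squares double-reciprocal plots (1/% change vs 1/dose).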

Assay [3] concerns Rattus norvegicus. As to the kind of experiment: Stimulation of dopamine receptor in sc dosed Sprague-Dawley rat assessed as reduction in Dopa accumulation in straitum by spectrofluorimetry. The format is functional. Conditions: read-out: ID50 (the source's name). The method, boiled down:
as §1

Assay [4] deals with Rattus norvegicus. As to the kind of experiment: Effect on motor activity in reserpinized Sprague-Dawley rat assessed as stereotyped movements at 200 umolkg, po measured every 5 mins for 2 hrs by motility meter method. The format is functional, organism-based. Summed up: (§2)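 Male Sprague-Dawley rats (200–350 g) were given reserpine 10 mg/kg ip 6 h before testing. Drug in 0.9% saline (neutral pH, 10 mL/kg) was given at 20 μmol/kg sc in the neck or 200 μmol/kg po by stomach tube. Rats were caged singly in motility meters at once, with counts recorded per 5-min period over 2 h; means n = 4-5.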

In assay [5] the test system is Rattus norvegicus. The assay can be described thus: Effect on motor activity in reserpinized Sprague-Dawley rat assessed as stereotyped movements at 20 umolkg, sc measured every 5 mins for 2 hrs by motility meter method. The format is functional, organism-based. The method, boiled down:
as §2

In assay [6] the test system is Rattus norvegicus. As to the kind of experiment: Stimulation of dopamine receptor in Sprague-Dawley rat assessed as reduction in Dopa accumulation in at 1 mg/kg, sc by spectrofluorimetry. Type of assay: functional, organism-based. The arrangement: dose 1 mg/kg.
Assay [7] relates to Rattus norvegicus. The assay can be described thus: Effect on motor activity in reserpinized Sprague-Dawley rat assessed as stereotyped movements at 20 umolkg, sc measured up to 10 mins by motility meter method. Type of assay: functional, organism-based. Summed up:
as §2

Consider `CN1CCc2cccc3c2[C@H]1Cc1ccc(O)c(O)c1-3` [APOMORPHINE], for which the result with Rattus norvegicus [1] was Active. Moreover, the ED50 with Rattus norvegicus [2] and in the assay on Rattus norvegicus [3] was 0.23 µmol/kg in each case.

As to `CCCN(CCC)CCc1ccc(OC(=O)C(C)(C)C)c(OC(=O)C(C)(C)C)c1`, the outcome with Rattus norvegicus [4] was inactive. The results for the ED50 with Rattus norvegicus [2] and with Rattus norvegicus [3] were 28 µmol/kg and 33 µmol/kg, respectively. Besides, in the assay with Rattus norvegicus [5], the outcome was Active.

Consider `CCCN(CCC)CCc1cccc(O)c1`, for which the result in the assay with Rattus norvegicus [4] was inactive. Also, the ED50 with Rattus norvegicus [2] turned out to be 5.7 µmol/kg; with Rattus norvegicus [3], 1.8 µmol/kg. The outcome with Rattus norvegicus [5] was Active.

`CC(N)Cc1ccccc1` (configuration not stated): the outcome with Rattus norvegicus [6] was inactive.

As to `CN1CCc2cccc3c2[C@H]1Cc1ccc(OC(=O)C(C)(C)C)c(OC(=O)C(C)(C)C)c1-3`, the result in the assay with Rattus norvegicus [1] was Active.

Consider `CCCN(CCC)CCc1ccc(O)c(O)c1`, for which, in the assay with Rattus norvegicus [4], the outcome was inactive. Besides, the figures for the ED50 in the assay with Rattus norvegicus [2] and with Rattus norvegicus [3] were 25 µmol/kg and 20 µmol/kg, respectively.

For `CCN(CC)CCc1ccc(OC(=O)C(C)(C)C)c(OC(=O)C(C)(C)C)c1`, the outcome in the assay on Rattus norvegicus [4] and with Rattus norvegicus [5] was inactive. For the same compound, the ED50 in the assay with Rattus norvegicus [2] and in the assay with Rattus norvegicus [3] was greater than 27 µmol/kg each time.

With `CN(C)CCc1ccc(OC(=O)C(C)(C)C)c(OC(=O)C(C)(C)C)c1`, the outcome in the assay with Rattus norvegicus [4] and with Rattus norvegicus [5] was inactive. The ED50 in the assay on Rattus norvegicus [2] and with Rattus norvegicus [3] was greater than 45 µmol/kg each time.

`CCCCN(CCCC)CCc1ccc(OC(=O)C(C)(C)C)c(OC(=O)C(C)(C)C)c1`: the result with Rattus norvegicus [4] and in the assay on Rattus norvegicus [5] was inactive. Moreover, the ED50 with Rattus norvegicus [2] and in the assay on Rattus norvegicus [3] was greater than 180 µmol/kg in each case.

In the case of `CCCN(CCC)CCc1cccc(OC)c1`, the outcome in the assay on Rattus norvegicus [4] and in the assay on Rattus norvegicus [5] was inactive. In addition, the ED50 in the assay with Rattus norvegicus [2] and in the assay on Rattus norvegicus [3] was greater than 45 µmol/kg throughout.

`CCCN(CCC)CCc1cccc(OC(=O)C(C)(C)C)c1`: the result in the assay with Rattus norvegicus [7] and in the assay with Rattus norvegicus [4] was inactive. For the same compound, the ED50 in the assay with Rattus norvegicus [2] turned out to be 2.7 µmol/kg; in the assay with Rattus norvegicus [3], 1.8 µmol/kg. Besides, the result with Rattus norvegicus [5] was Active.
